Data set [1] concerns the target T1, Keap1/Nrf2 (Homo sapiens) (UniProt Q16236+Q14145). The data set can be described thus: Activation of Keap1/Nrf2 in human MCF7 cells assessed as Nrf2 stabilization incubated overnight by luciferase reporter gene based luminescence assay. The format is cell-based. The essentials: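 NRF2 luciferase reporter MCF7 stable cells in DMEM/10% FBS with G418, seeded 5 × 10^4 cells/well, overnight adherence; DMSO-dissolved compound 1.98–15.0 μM, overnight 37 °C/5% CO2. Lysed in passive lysis buffer, firefly luciferase substrate injected, luminescence read. Activation (%) = (treated − untreated)/untreated × 100, DMSO value subtracted; tBHQ and DMF positive controls; three technical replicates per biological replicate.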
For orientation: A reporter such as luciferase makes a cellular process visible.

The subject of data set [2] is Mus musculus. Kind of data set: Antiinflammatory activity in hypersensitivity CD1 mouse ear edema model assessed as PMA-induced ear edema at 3 umol/ear applied topically pretreated for 10 mins followed by PMA application measured after 6 hrs (reference value: 32.5 +/- 7.5%). It is filed as functional.
Data set [3] concerns Mus musculus. Kind of data set: Antiinflammatory activity in hypersensitivity CD1 mouse ear edema model assessed as PMA-induced ear edema at 1 umol/ear applied topically pretreated for 10 mins followed by PMA application measured after 6 hrs (reference value: 32.5 +/- 7.5%). The format is functional.
Data set [4] deals with Mus musculus. The data set can be described thus: Antiinflammatory activity in hypersensitivity CD1 mouse ear edema model assessed as PMA-induced ear edema at 0.3 umol/ear applied topically pretreated for 10 mins followed by PMA application measured after 6 hrs (reference value: 32.5 +/- 7.5%). The format is functional.
In data set [5] the test system is Mus musculus. The data set can be described thus: Antiinflammatory activity in hypersensitivity CD1 mouse ear edema model assessed as PMA-induced ear edema at 0.1 umol/ear applied topically pretreated for 10 mins followed by PMA application measured after 6 hrs (reference value: 32.5 +/- 7.5%). It is filed as functional.
The target in data set [6] is T2, Kelch-like ECH-associated protein 1/Nuclear factor erythroid 2-related factor 2 (Mus musculus) (UniProt Q60795+Q9Z2X8). Kind of data set: Activation of Keap1/Nrf2 in mouse LPS-induced RAW264.7 cells assessed as increase in Srxn1 expression level at 4 to 12 uM pretreated for 1 hr followed by LPS addition measured after 30 to 180 mins. It is filed as cell-based. The procedure, abridged:
(§1)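 RAW 264.7 macrophages (DMEM, 10% FBS) grown near confluent; compound (4 or 12 μM) or EtOH vehicle 1 h at 37 °C, then LPS (E. coli O26:B6, 0.5 μg/mL) for 30 or 180 min; triplicate wells. TRIzol total RNA, rRNA depletion, Illumina HiSeq2000 100 bp single-end reads; DESeq2 differential expression versus matched LPS-only control.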

The target in data set [7] is T2, Kelch-like ECH-associated protein 1/Nuclear factor erythroid 2-related factor 2 (Mus musculus). Kind of data set: Activation of Keap1/Nrf2 in mouse LPS-induced RAW264.7 cells assessed as increase in Hmox1 expression level at 12 uM pretreated for 1 hr followed by LPS addition measured after 30 to 180 mins. The format is cell-based. The procedure, abridged: as §1

Data set [8] shares this target. Kind of data set: Activation of Keap1/Nrf2 in mouse LPS-induced RAW264.7 cells assessed as downregulation of Socs3 expression level at 4 to 12 uM pretreated for 1 hr followed by LPS addition measured after 30 mins. The format is cell-based. The procedure, abridged:
as §1

The target is the same in data set [9]. The data set can be described thus: Activation of Keap1/Nrf2 in mouse LPS-induced RAW264.7 cells assessed as downregulation of Rasgef1 expression level at 4 to 12 uM pretreated for 1 hr followed by LPS addition measured after 30 mins. The format is cell-based. The procedure, abridged:
as §1

For data set [10] the target is unchanged. Kind of data set: Activation of Keap1/Nrf2 in mouse LPS-induced RAW264.7 cells assessed as increase in […] expression level at 4 to 12 uM pretreated for 1 hr followed by LPS addition measured after 30 to 180 mins. It is filed as cell-based. The essentials: as §1
Data set [11] has the same target. Kind of data set: Activation of Keap1/Nrf2 in mouse LPS-induced RAW264.7 cells assessed as increase in Prdx1 expression level at 4 to 12 uM pretreated for 1 hr followed by LPS addition measured after 30 to 180 mins. The format is cell-based. The procedure, abridged: as §1
Data set [12] has the same target. Kind of data set: Activation of Keap1/Nrf2 in mouse LPS-induced RAW264.7 cells assessed as increase in Sqstm1 expression level at 4 to 12 uM pretreated for 1 hr followed by LPS addition measured after 30 to 180 mins. It is filed as cell-based. The essentials: as §1
Data set [13] shares this target. The data set can be described thus: Activation of Keap1/Nrf2 in mouse LPS-induced RAW264.7 cells assessed as increase in Gclm expression level at 4 to 12 uM pretreated for 1 hr followed by LPS addition measured after 30 to 180 mins. It is filed as cell-based. The procedure, abridged: as §1
The target is the same in data set [14]. Kind of data set: Activation of Keap1/Nrf2 in mouse LPS-induced RAW264.7 cells assessed as increase in Slc7a11 expression level at 4 to 12 uM pretreated for 1 hr followed by LPS addition measured after 30 to 180 mins. The format is cell-based. The essentials: as §1
For data set [15] the target is unchanged. Kind of data set: Activation of Keap1/Nrf2 in mouse LPS-induced RAW264.7 cells assessed as increase in Akr1b8 expression level at 4 to 12 uM pretreated for 1 hr followed by LPS addition measured after 30 to 180 mins. The format is cell-based. The procedure, abridged: as §1
Data set [16] shares this target. Kind of data set: Activation of Keap1/Nrf2 in mouse LPS-induced RAW264.7 cells assessed as change in Procr expression level at 4 to 12 uM pretreated for 1 hr followed by LPS addition measured after 30 to 180 mins. The format is cell-based. The essentials: as §1
For data set [17] the target is unchanged. The data set can be described thus: Activation of Keap1/Nrf2 in mouse LPS-induced RAW264.7 cells assessed as change in Fosl1 expression level at 4 to 12 uM pretreated for 1 hr followed by LPS addition measured after 30 to 180 mins. It is filed as cell-based. The essentials: as §1
The target is the same in data set [18]. The data set can be described thus: Activation of Keap1/Nrf2 in mouse LPS-induced RAW264.7 cells assessed as change in Cd300lb expression level at 4 to 12 uM pretreated for 1 hr followed by LPS addition measured after 30 to 180 mins. It is filed as cell-based. The procedure, abridged:
as §1

The target is the same in data set [19]. Kind of data set: Activation of Keap1/Nrf2 in mouse LPS-induced RAW264.7 cells assessed as change in […] expression level at 4 to 12 uM pretreated for 1 hr followed by LPS addition measured after 30 to 180 mins. The format is cell-based. The procedure, abridged:
as §1

For data set [20] the target is unchanged. The data set can be described thus: Activation of Keap1/Nrf2 in mouse LPS-induced RAW264.7 cells assessed as change in Ccl22 expression level at 4 to 12 uM pretreated for 1 hr followed by LPS addition measured after 30 to 180 mins. It is filed as cell-based. The essentials: as §1
The target is the same in data set [21]. The data set can be described thus: Activation of Keap1/Nrf2 in mouse LPS-induced RAW264.7 cells assessed as change in IL-1alpha expression level at 4 to 12 uM pretreated for 1 hr followed by LPS addition measured after 30 to 180 mins. It is filed as cell-based. The procedure, abridged: as §1
The target is the same in data set [22]. The data set can be described thus: Activation of Keap1/Nrf2 in mouse LPS-induced RAW264.7 cells assessed as change in IFNb1 expression level at 4 to 12 uM pretreated for 1 hr followed by LPS addition measured after 30 to 180 mins. It is filed as cell-based. The procedure, abridged: as §1
Data set [23] shares this target. Kind of data set: Activation of Keap1/Nrf2 in mouse LPS-induced RAW264.7 cells assessed as change in Irf1 expression level at 4 to 12 uM pretreated for 1 hr followed by LPS addition measured after 30 to 180 mins. It is filed as cell-based. The essentials: as §1
For data set [24] the target is unchanged. The data set can be described thus: Activation of Keap1/Nrf2 in mouse LPS-induced RAW264.7 cells assessed as change in Fos expression level at 4 to 12 uM pretreated for 1 hr followed by LPS addition measured after 30 to 180 mins. The format is cell-based. The essentials: as §1
For data set [25] the target is unchanged. The data set can be described thus: Activation of Keap1/Nrf2 in mouse LPS-induced RAW264.7 cells assessed as change in Nfkbia expression level at 4 to 12 uM pretreated for 1 hr followed by LPS addition measured after 30 to 180 mins. It is filed as cell-based. The procedure, abridged:
as §1

Data set [26] shares this target. Kind of data set: Activation of Keap1/Nrf2 in mouse LPS-induced RAW264.7 cells assessed as change in Cd83 expression level at 4 to 12 uM pretreated for 1 hr followed by LPS addition measured after 30 to 180 mins. The format is cell-based. The essentials:
as §1

Data set [27] shares this target. Kind of data set: Activation of Keap1/Nrf2 in mouse LPS-induced RAW264.7 cells assessed as change in TNF expression level at 4 to 12 uM pretreated for 1 hr followed by LPS addition measured after 30 to 180 mins. It is filed as cell-based. The procedure, abridged:
as §1

For data set [28] the target is unchanged. Kind of data set: Activation of Keap1/Nrf2 in mouse LPS-induced RAW264.7 cells assessed as change in IL-1beta expression level at 4 to 12 uM pretreated for 1 hr followed by LPS addition measured after 30 to 180 mins. The format is cell-based. The essentials:
as §1

Data set [29] has the same target. Kind of data set: Activation of Keap1/Nrf2 in mouse LPS-induced RAW264.7 cells assessed as change in Nfkbiz expression level at 4 to 12 uM pretreated for 1 hr followed by LPS addition measured after 30 to 180 mins. The format is cell-based. The essentials: as §1
Data set [30] has the same target. Kind of data set: Activation of Keap1/Nrf2 in mouse LPS-induced RAW264.7 cells assessed as change in Ccrl2 expression level at 4 to 12 uM pretreated for 1 hr followed by LPS addition measured after 30 to 180 mins. The format is cell-based. The essentials: as §1
The target is the same in data set [31]. The data set can be described thus: Activation of Keap1/Nrf2 in mouse LPS-induced RAW264.7 cells assessed as change in Tnfaip3 expression level at 4 to 12 uM pretreated for 1 hr followed by LPS addition measured after 30 to 180 mins. It is filed as cell-based. The procedure, abridged: as §1
The subject of the next data set is MCF7. The data set can be described thus: Cytotoxicity against human MCF7 cells assessed as decrease in cell viability at 15 uM by MTT assay. The format is cell-based. The following applies: mcf7, 15 µM. The essentials: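 Nrf2-reporter MCF7 cells seeded and dosed as in the reporter assay (1.98–15.0 μM in DMSO, overnight at 37 °C). Cells washed, then 1 mg/mL MTT in serum-free DMEM for 25 min at 37 °C. Formazan dissolved in DMSO, absorbance read at 570 and 630 nm, background subtracted. Viability given as % of untreated control, mean ± standard error.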
A general note: Formazan colour is commonly taken as a measure of viable cells.

For data set [32], the target named is T1, Keap1/Nrf2 (Homo sapiens). The data set can be described thus: Activation of Keap1/Nrf2 in human MCF7 cells assessed as Nrf2 stabilization at 15 uM incubated overnight by luciferase reporter gene based luminescence assay. The format is cell-based. The essentials: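 MCF7 cells stably carrying an Nrf2-responsive firefly luciferase construct, grown with G418, seeded 5 × 10^4 cells/well and left overnight at 37 °C. Compound added in DMSO (tested range 1.98–15.0 μM), incubated overnight. Cells washed, lysed 15 min at room temperature, luminescence read after substrate injection. Activation = % RLU over untreated cells, DMSO value subtracted. Triplicate technical wells; positive controls tBHQ and DMF.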

Among the data in ChEMBL document CHEMBL4138226, “Marine Natural Product Honaucin A Attenuates Inflammation by Activating the Nrf2-ARE Pathway” (J Nat Prod, 2018) are Activity values, retold here.

Where a name gives a salt, the structure may show the parent alone. The source made the active and inactive calls. The calls are words filed in the database; no cut-off is given here.

T2 sequence (Q60795 whole entry, looked up): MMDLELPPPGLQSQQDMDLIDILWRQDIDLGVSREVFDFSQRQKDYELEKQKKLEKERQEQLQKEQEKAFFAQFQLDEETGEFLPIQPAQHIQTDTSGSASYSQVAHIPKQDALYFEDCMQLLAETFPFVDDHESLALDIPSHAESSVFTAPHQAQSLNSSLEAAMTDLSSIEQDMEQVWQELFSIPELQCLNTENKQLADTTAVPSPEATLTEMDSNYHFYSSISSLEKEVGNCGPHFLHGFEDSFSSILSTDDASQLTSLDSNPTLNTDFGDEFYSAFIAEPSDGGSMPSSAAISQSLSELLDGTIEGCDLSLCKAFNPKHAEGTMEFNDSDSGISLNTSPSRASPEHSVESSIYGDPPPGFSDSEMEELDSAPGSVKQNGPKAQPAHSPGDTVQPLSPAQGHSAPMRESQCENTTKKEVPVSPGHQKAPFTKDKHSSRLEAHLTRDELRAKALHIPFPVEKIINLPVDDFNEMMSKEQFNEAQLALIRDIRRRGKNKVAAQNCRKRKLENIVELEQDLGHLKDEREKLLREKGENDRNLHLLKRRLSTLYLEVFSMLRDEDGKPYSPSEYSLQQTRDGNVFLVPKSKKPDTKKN
T2 sequence (Q9Z2X8 whole entry, looked up): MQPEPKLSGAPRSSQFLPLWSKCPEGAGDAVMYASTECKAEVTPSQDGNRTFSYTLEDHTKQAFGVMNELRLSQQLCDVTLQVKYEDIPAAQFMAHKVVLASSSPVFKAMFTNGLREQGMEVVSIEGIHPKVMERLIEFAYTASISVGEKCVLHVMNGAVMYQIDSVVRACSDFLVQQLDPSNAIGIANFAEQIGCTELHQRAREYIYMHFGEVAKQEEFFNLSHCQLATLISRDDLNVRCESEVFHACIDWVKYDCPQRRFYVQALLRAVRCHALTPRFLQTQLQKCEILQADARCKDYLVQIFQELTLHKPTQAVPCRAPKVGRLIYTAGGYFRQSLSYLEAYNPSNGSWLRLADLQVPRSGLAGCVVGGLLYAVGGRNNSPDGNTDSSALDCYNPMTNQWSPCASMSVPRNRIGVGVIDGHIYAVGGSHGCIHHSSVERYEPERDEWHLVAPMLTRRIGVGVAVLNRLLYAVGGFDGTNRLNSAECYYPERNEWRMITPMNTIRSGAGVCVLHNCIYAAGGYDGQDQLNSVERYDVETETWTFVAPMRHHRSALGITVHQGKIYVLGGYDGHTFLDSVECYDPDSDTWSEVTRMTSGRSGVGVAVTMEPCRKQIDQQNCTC
T1 sequence (Q14145 whole entry, looked up): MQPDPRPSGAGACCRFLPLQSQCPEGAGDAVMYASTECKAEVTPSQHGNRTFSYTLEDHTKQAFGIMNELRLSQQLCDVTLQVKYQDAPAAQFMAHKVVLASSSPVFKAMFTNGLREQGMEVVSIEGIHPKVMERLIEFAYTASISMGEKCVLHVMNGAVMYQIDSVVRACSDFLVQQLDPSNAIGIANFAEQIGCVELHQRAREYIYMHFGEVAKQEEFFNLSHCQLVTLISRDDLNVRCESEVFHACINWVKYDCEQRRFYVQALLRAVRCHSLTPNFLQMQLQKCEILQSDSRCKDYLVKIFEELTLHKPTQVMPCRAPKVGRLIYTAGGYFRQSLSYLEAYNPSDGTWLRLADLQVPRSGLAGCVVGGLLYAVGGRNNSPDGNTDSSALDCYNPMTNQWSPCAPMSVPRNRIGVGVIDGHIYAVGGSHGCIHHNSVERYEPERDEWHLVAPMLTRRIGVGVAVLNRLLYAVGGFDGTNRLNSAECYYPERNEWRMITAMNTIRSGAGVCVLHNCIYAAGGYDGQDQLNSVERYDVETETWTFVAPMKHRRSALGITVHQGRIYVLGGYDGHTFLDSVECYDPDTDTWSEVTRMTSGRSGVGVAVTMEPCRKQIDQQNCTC
T1 sequence (Q16236 whole entry, looked up): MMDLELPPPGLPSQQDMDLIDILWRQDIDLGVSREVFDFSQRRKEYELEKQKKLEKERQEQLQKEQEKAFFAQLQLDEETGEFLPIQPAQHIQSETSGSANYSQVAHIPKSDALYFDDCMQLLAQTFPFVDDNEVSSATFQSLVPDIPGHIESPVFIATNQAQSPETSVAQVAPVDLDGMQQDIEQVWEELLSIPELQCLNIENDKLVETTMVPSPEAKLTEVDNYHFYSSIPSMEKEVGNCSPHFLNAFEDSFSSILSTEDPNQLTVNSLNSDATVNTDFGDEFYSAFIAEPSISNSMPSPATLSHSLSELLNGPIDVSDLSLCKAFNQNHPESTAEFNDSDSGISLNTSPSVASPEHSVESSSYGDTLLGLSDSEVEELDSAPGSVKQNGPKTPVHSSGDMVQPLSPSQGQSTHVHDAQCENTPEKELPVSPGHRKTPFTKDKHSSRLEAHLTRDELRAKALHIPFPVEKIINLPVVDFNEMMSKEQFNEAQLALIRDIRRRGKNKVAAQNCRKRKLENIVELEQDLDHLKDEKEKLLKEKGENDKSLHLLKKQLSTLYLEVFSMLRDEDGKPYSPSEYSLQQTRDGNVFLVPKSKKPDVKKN

For `O=C(/C=C/CCl)O[C@@H]1COC(=O)C1`, the Activity entry in [1] was “Dose-dependent effect”; with Mus musculus [2], 51.4%; in the data set on Mus musculus [3], 27.6%; in the data set on Mus musculus [4] it was 10%; with Mus musculus [5] it was 17.1%; in the data set with MCF7 it was “Toxic”. For the same molecule, the outcome in data set [6], in [7], in [8], in [9], in data set [10] and in data set [11] was Active. Besides, the result in [12], in [13], in [14], in data set [15], in data set [16] and in [17] was Active. Besides, the outcome in data set [18], in data set [19], in data set [20], in data set [21], in data set [22] and in data set [23] was Active. The result in data set [24], in data set [25], in data set [26], in [27], in data set [28] and in data set [29] was Active. Besides, the outcome in data set [30] and in data set [31] was Active.

With `COC(=O)/C=C/C(=O)OC` [DIMETHYL FUMARATE], the outcome in [32] was Active. Further, the Activity entry in the data set with MCF7 was “Toxic”.

For `CC(C)(C)c1cc(O)ccc1O` [E319], the outcome in [32] was Active. Besides, in the data set with MCF7, the Activity entry is “Toxic”.
